Data set [1] relates to SK-BR-3. Briefly: Effect on HSF-1 level in human SK-BR-3 cells assessed as nuclear accumulation at 10 uM incubated for 36 hrs by DAPI staining based immunofluorescence analysis. The format is functional, cell-based. The essentials: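 Cells treated 36 h with DMSO vehicle control, then fixed with 4% paraformaldehyde 15 min, permeabilized with 0.2% Triton X-100 5 min, blocked with 3% BSA 15 min; primary antibody then fluorescent secondary antibody, each 1 h at room temperature; HSP70 green, HSF-1 red, nuclei DAPI; imaged by fluorescence microscopy.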

For data set [2], the system named is SK-BR-3. Briefly: Induction of apoptosis in human SK-BR-3 cells assessed as increase in cleaved pro-caspase-3 level at 10 to 20 uM incubated for 48 hrs by Western blot analysis. The class given is functional, cell-based. Particulars: dose 10-20 µM. The essentials:
(§1)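 Cells exposed 48 h (DMSO vehicle control); trypsinized, lysed in RIPA with phosphatase/protease inhibitors; 20 μg protein on SDS-PAGE, blotted, blocked 5% milk 1 h; primary antibodies 1:1000 overnight at 4 °C, GAPDH 1:10000 as loading control; HRP secondary 1:1000–1:5000; ECL detection.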

A short description of data set [3]: Selectivity index, ratio of IC50 for HEK293T cells to IC50 for human MCF7 cells. The class given is toxicity. The settings on record: HEK293T cells versus MCF7 cells, read-out: Ratio IC50. The essentials: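 Viability of 293T and MCF-7 cells was measured by MTT assay, and IC50 was fitted by non-linear regression. The selectivity index is the 293T IC50 divided by the MCF-7 IC50.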

In data set [4] the test system is SK-BR-3. Briefly: Induction of apoptosis in human SK-BR-3 cells assessed as viable cells at 5 uM incubated for 36 hrs by Annexin V/PI staining based flow cytometry (reference value: 90.4 %). The class given is functional. Particulars: read-out: Activity. (In flow cytometry, cells or beads pass a laser one at a time.)
The test system of data set [5] is SK-BR-3. Briefly: Induction of apoptosis in human SK-BR-3 cells assessed as viable cells at 10 uM incubated for 36 hrs by Annexin V/PI staining based flow cytometry (reference value: 90.4 %). The format is functional. The settings on record: read-out: Activity.
Data set [6] relates to SK-BR-3. Briefly: Induction of apoptosis in human SK-BR-3 cells assessed as increase in cleaved pro-caspase-8 level at 10 to 20 uM incubated for 48 hrs by Western blot analysis. Particulars: dose 10-20 µM. The class given is functional, cell-based. The essentials:
as §1

Data set [7] relates to SK-BR-3. The experiment in a line: Induction of apoptosis in human SK-BR-3 cells assessed as early apoptotic cells at 5 uM incubated for 36 hrs by Annexin V/PI staining based flow cytometry (reference value: 2.73 %). The format is functional.
The test system of data set [8] is SK-BR-3. Briefly: Effect on HSP70 level in human SK-BR-3 cells at 5 to 20 uM incubated for 48 hrs by Western blot analysis. The class given is functional, cell-based. Particulars: dose 5-20 µM. The method, boiled down: as §1
(A western blot detects proteins with antibodies after separation by electrophoresis.)

In data set [9] the test system is MCF7. The experiment in a line: Induction of apoptosis in human MCF7 cells assessed as viable cells at 5 uM incubated for 36 hrs by Annexin V/PI staining based flow cytometry (reference value: 90.5 %). The class given is functional. Particulars: read-out: Activity.
Data set [10] concerns MCF7. Briefly: Induction of apoptosis in human MCF7 cells assessed as early apoptotic cells at 10 uM incubated for 36 hrs by Annexin V/PI staining based flow cytometry (reference value: 1.13 %). The class given is functional.
In data set [11] the test system is MCF7. The experiment in a line: Antiproliferative activity against human MCF7 cells assessed as inhibition of cell viability measured after 48 hrs by MTT assay. The class given is functional, cell-based. The settings on record: MCF7, 48 h. The method, boiled down: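 MTT cell viability read-out; IC50 obtained by non-linear regression of concentration–response data; values are mean ± SD of three independent experiments.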
In general terms: Tetrazolium assays rely on reduction of a dye to a coloured formazan, in cell work by metabolically active cells.

Active and inactive are the calls of the source. No cut-off for these calls is given here.

As usually defined, the IC50 is the concentration that gives 50% inhibition. With `CN1CCN(/C=C/C(=O)/C=C/c2cccc(O[Si](C)(C)C(C)(C)C)c2)CC1`, the outcome in the data set on SK-BR-3 [1] and with SK-BR-3 [8] was inactive. The outcome with SK-BR-3 [2] and in the data set with SK-BR-3 [6] was Active. The selectivity ratio in data set [3] was about 4.2. Further, the results for the viability at 5 µM in the data set on SK-BR-3 [4] and with MCF7 [9] were 89.6% and 80%, respectively. In the data set on SK-BR-3 [5], the viability at 10 µM stood at 86.9%. The values for the Activity with SK-BR-3 [7] and with MCF7 [10] were 2.76% and 2.6%, respectively. The 50% inhibitory concentration (IC50) in the data set on MCF7 [11] came to 7.85 µM.

(Values after ChEMBL document CHEMBL5356984 (RSC Med Chem, 2023).)
